PAFAH1B2 FP inh: PAFAH1B2 (human) inhibition; 340,000 tested, 1.2% active; recombinant PAFAH1B2, FP-rhodamine activity probe, fluorescence polarization; inhibition, % at 3.39 µM; AID 492953; P68402;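 active means inhibition above the mean of all tested compounds plus 3 SD, cut at about 24% in these data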
Target sequence (P68402 whole entry, looked up): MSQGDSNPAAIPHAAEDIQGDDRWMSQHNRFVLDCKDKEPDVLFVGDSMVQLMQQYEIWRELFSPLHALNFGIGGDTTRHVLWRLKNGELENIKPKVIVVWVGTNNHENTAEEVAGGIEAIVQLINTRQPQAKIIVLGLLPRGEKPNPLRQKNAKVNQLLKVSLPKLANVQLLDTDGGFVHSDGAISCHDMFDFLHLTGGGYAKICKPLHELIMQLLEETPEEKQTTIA
PAFAH1B3 inh: inhibitors of human PAFAH1B3; Q15102; recombinant PAFAH1B3, FP-rhodamine probe, fluorescence polarization; inhibition, % at 3.39 µM; 340,000 tested, 0.28% active; AID 492972;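 active means inhibition above the screen-wide average of all tested compounds plus 3 SD, cut at about 25% in these data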
Target sequence (Q15102 whole entry, looked up): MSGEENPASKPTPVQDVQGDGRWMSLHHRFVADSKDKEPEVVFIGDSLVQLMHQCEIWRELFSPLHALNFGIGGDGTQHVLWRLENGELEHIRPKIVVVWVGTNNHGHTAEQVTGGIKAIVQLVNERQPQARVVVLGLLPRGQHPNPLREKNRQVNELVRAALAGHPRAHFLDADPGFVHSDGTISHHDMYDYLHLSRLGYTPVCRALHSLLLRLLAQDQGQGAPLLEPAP
pPAFAH FP inh: pPAFAH (human) enzyme inhibition; Q13093; 330,000 tested, 1.5% active; recombinant pPAFAH, FP-rhodamine probe fluorescence polarization; AID 463082; inhibition, % at 3.39 µM;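 active means inhibition above the mean inhibition across the screen plus 3 SD, cut at about 25% in these data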;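 further: inhibitors block binding of the rhodamine activity-based probe so polarization drops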
PAFAH2 inh: inhibitors of human PAFAH2. Q99487. inhibition, % at 3.39 µM. 340,000 tested, 0.99% active. recombinant PAFAH2, FP-rhodamine activity probe, fluorescence polarization;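 active means inhibition above the mean over all tested compounds plus 3 SD, cut at about 30% in these data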;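 further: inhibitors block probe labeling of enzyme so polarization drops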
Apaf1 inhib: inhibitors of human Apaf-1 apoptosome; 330,000 tested, 0.71% active; reconstituted apoptosome caspase-3 activity, DEVD-Rh110 fluorescence; inhibition, % at 20 µM; active means inhibition of at least 40% at 20 µM
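Material: reconstituted apoptosome with Apaf-1, cytochrome c, caspase-9, procaspase-3, dATP; medium: pH 7.5 Hepes buffer with CHAPS, BSA, DTT; also added: cytochrome c and DEVD-Rh110 substrate; timing: 30 min plus 50 min, RT; signal: Rh110 fluorescence intensity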
Each line names hits and unclear results; the compound was inactive in the other large screens. Only some compounds are listed: those with a hit (about 3.1% of all), similar ones and a draw of the others.

O=S1(=O)N(Cc2ccccc2F)CCCN1Cc1c(F)cccc1Cl	none
COc1cc2c(cc1NC(=O)C(C)NCc1ccccc1)oc1ccccc12 (configuration not stated)	pPAFAH FP inh 26
Cc1[nH]c2ccccc2c1C(=O)C(=O)Nc1ccc2c(c1)OCO2	none
Brc1ccc(CSc2nccn2-c2ccccc2)cc1	PAFAH1B2 FP inh 24
CCN(C(=O)CSc1nc2cc(C(F)(F)F)ccc2n1Cc1ccccc1)C1CCS(=O)(=O)C1 (configuration not stated)	pPAFAH FP inh 29.1
c1ccc(-c2csc3ncnc(NCCN4CCOCC4)c23)cc1	none
COc1ccccc1CNC(=O)COC(=O)c1ccco1	none
CC[C@@H]1CCCCc2ccccc2[C@H](C(=O)C[C@H](O)CC(C)=O)OC1=O	none
CCCCC1=CC2=CC(=O)C(C)(OC(=O)CCC(=O)OC)C(=O)C2=CO1 (configuration not stated)	pPAFAH FP inh 38.6 (no result: PAFAH1B2 FP inh, PAFAH1B3 inh, PAFAH2 inh)
CCN(C(=O)COC(=O)/C=C/c1c(C)nn(-c2ccccc2)c1C)c1c(N)n(Cc2ccccc2)c(=O)[nH]c1=O	none (no result: pPAFAH FP inh, Apaf1 inhib)
O=C(CCl)N1c2ccccc2Oc2ccc3ccccc3c21	PAFAH1B3 inh 30, PAFAH2 inh 30 (no result: pPAFAH FP inh, Apaf1 inhib)
O=C(NCCC(=O)N1CCN(S(=O)(=O)c2ccc(Cl)cc2)CC1)Nc1ccccc1	none (no result: pPAFAH FP inh)
CC(=O)NC(CC(=O)OCC(=O)N1CCN(S(=O)(=O)c2ccc(C)cc2C)CC1)c1ccccc1 (configuration not stated)	none
CC(=O)N1CCCc2cc(S(=O)(=O)N3CCCC(C)C3)ccc21 (configuration not stated)	none
COc1cc(NC(=O)Cn2c([N+](=O)[O-])cnc2C)c(OC)cc1Cl	none
C/C(=N\NC(=O)COc1cc(C)cc(C)c1)c1cccc(NC(=O)C2CCC2)c1	none
O=C(CCS(=O)(=O)c1ccc(Br)cc1)NCCC1=CCCCC1	PAFAH1B2 FP inh 26
CCCCn1c(SCC(=O)N(CC)C2CCS(=O)(=O)C2)nc2cc(S(N)(=O)=O)ccc21 (configuration not stated)	none
CC(C)(C)[C@H]1COC(=O)CCCC/C=C\C[C@H](CC(=O)N(CCO)Cc2ccccc2)C(=O)N1	none
Nc1sc2c(c1C(=O)NC1CC1)CCCC2	none
O=C(COc1ccccc1Cl)NCCCNC(=O)c1cccnc1	none
O=S1(=O)CCOC[C@H](c2ccccc2)N1Cc1cccc(Cl)c1	PAFAH1B2 FP inh 29
CCCCNc1ccc2c3c(cccc13)C(=O)N(CCCC)C2=O	PAFAH1B3 inh 31, PAFAH2 inh 34 (no result: pPAFAH FP inh, Apaf1 inhib)
COC(=O)C(C)Oc1ccc(Cc2ncc(C(F)(F)F)cc2Cl)cc1 (configuration not stated)	none
CC1(C)CC(NC(=O)C2CCC(=O)N(Cc3ccccc3F)C2)CC(C)(C)C1 (configuration not stated)	PAFAH1B2 FP inh 27.5 (no result: pPAFAH FP inh)
COC(=O)C1=C(CSc2nc3c(cc2C#N)CN(C)CC3)OC(N)=C(C#N)C1c1ccc(F)cc1 (configuration not stated)	pPAFAH FP inh 26.1
Cc1ccc(S(=O)(=O)c2c(N)n(CCCN(C)C)c3nc4ccccc4nc23)cc1	none
Oc1oc(-c2ccccc2)nc1C=Nc1cccc2ccccc12	none
COC(=O)c1cc(NS(=O)(=O)c2ccc(N3CCCCCC3)c([N+](=O)[O-])c2)cc(C(=O)OC)c1	PAFAH1B2 FP inh 33
CC(C)(OC(=O)c1ccc(F)cc1)c1cc2ccccc2c(=O)o1	none
CC(=O)Cc1nsc(NC(=O)c2ccc(COc3ccccc3)o2)n1	pPAFAH FP inh 27
Cc1cccc(NC(=O)C2CCN(S(=O)(=O)c3ccc(Cl)cc3)CC2)n1	PAFAH1B2 FP inh 29
Cc1ccc(S(=O)(=O)N2CCOC2CNC(=O)C(=O)NCc2ccc(Cl)cc2)cc1 (configuration not stated)	PAFAH1B2 FP inh 29
CCCNS(=O)(=O)c1ccc(OCC(=O)Nc2ccc3c(c2)OCCO3)c(C)c1	none
Cc1ccc(NS(=O)(=O)c2cc(C(=O)N(C)C3CCN(C)CC3)ccc2Cl)cc1Cl	none
Brc1ccc(CSc2nnc(-c3cnccn3)n2Cc2ccco2)cc1	PAFAH1B2 FP inh 30
COC(=O)c1ccc(C)c(NC(=O)CCNC(=O)c2ccc([N+](=O)[O-])cc2)c1	pPAFAH FP inh 29
COc1ccc(OC)c(CN2CCN(C(=O)[C@@H](NC(=O)c3cccc(C)c3)C(C)C)CC2)c1	none
CC1CCN(S(=O)(=O)c2ccc(S(=O)(=O)NCC(=O)C(C)(C)C)cc2)CC1	PAFAH1B2 FP inh 26
Cc1ccc(-c2cc3ccccc3nc2N2CCOCC2)cc1	pPAFAH FP inh 26 (no result: PAFAH1B2 FP inh, PAFAH1B3 inh, PAFAH2 inh)
Cc1ccc(CNC(=O)C(=O)NCC2CCCN2S(=O)(=O)c2cccs2)cc1 (configuration not stated)	none
Cc1cc(NC(=O)CCCN2C(=O)/C(=C\c3cccs3)SC2=S)no1	none
O=C(Oc1c(Cl)cc(Cl)c2cccnc12)N1CCOCC1	none
N/C(Cc1ccc([N+](=O)[O-])cc1)=N\OC(=O)c1ccc([N+](=O)[O-])cc1	none
CC1CCCC(NC(=O)CN2CCN(S(=O)(=O)c3cccs3)CC2)C1C (configuration not stated)	none
CC(=O)[C@@H]1[C@@H]2C(=O)N(C3CCCCC3)C(=O)[C@@H]2C2c3ccccc3C=CN21 (some centres not stated)	Apaf1 inhib 84.1 (no result: PAFAH1B2 FP inh, PAFAH1B3 inh, PAFAH2 inh)
COc1ccc(-c2cc3c(=O)n(CC(=O)Nc4cccc(Cl)c4)nc(C)n3n2)cc1	none
Cc1ccc(S(=O)(=O)NC(CC(C)C)C(=O)Nc2nccs2)cc1 (configuration not stated)	none
CS(=O)(=O)ON=C1CCN(S(=O)(=O)c2ccccc2)CC1	none
N#Cc1c(CSCC(=O)O)cc(=O)n2c1[nH]c1ccccc12	pPAFAH FP inh 26.6
Cc1ccc(F)cc1NC(=O)CCNC(=O)c1ccc([N+](=O)[O-])cc1	none
COc1ccc(C(=O)CSc2ccc(-c3ccco3)nn2)cc1	none
O=C(OCC(=O)C12CC3CC(CC(C3)C1)C2)c1ccc(O)cc1O	PAFAH1B2 FP inh 26.4, PAFAH2 inh 33.5
O=[N+]([O-])c1cc(-c2cnc3ccccc3n2)ccc1Oc1ccc(Br)cc1	PAFAH1B2 FP inh 54.1
Cc1ccc(-c2csc3ncnc(Nc4ccc(N5CCOCC5)cc4)c23)cc1	pPAFAH FP inh 30
Cc1ccc(-c2nnc(Nc3ccccc3)c3ccccc23)cc1S(=O)(=O)NCC1CCCO1 (configuration not stated)	none
CCCCCCSc1ccc(-c2nc3cc(C)ccn3c2NC2CCCCC2)cc1	Apaf1 inhib 47
COc1ccc(NC(=O)c2c3c(nc4ccccc24)CCC3)cc1S(=O)(=O)N1CCOCC1	pPAFAH FP inh 26
O=C(NC(=S)Nc1cnc2ccccc2c1)c1ccccc1	none
COC(=O)c1ccc(CNC(=O)C2CCC(=O)N(C3CCCCCC3)C2)cc1 (configuration not stated)	none
COc1ccc2oc(=O)c(-c3csc(Nc4ccc(O)cc4)n3)cc2c1	pPAFAH FP inh 29
O=C(O)c1cc(O)c2c(c1)[C@@H]([C@H]1c3cc(C(=O)O)cc(O)c3C(=O)c3c(O[C@@H]4O[C@H](CO)[C@@H](O)[C@H](O)[C@H]4O)cccc31)c1cccc(OC3O[C@H](CO)[C@@H](O)[C@H](O)[C@H]3O)c1C2=O (some centres not stated)	PAFAH1B2 FP inh 78.3, PAFAH1B3 inh 75.9, pPAFAH FP inh 96.9, PAFAH2 inh 86.0, Apaf1 inhib 95.4
O=C(CCCN1C(=O)/C(=C/c2cccs2)SC1=S)Nc1cc([N+](=O)[O-])ccc1O	pPAFAH FP inh 30
CCn1cc(CN2CCC(n3nccc3NC(=O)c3cccc(F)c3)CC2)cn1	none
Cc1cccc(CNc2ncnc3ccc(-c4ccc5c(c4)OCCO5)cc23)c1	Apaf1 inhib 42
